The record followed here is ChEMBL document CHEMBL1151423, “Pharmacokinetics-pharmacodynamics of gatifloxacin in a lethal murine Bacillus anthracis inhalation infection model” (Antimicrob Agents Chemother, 2007).

Structures are written as SMILES. Values after ≈ are worked out from the molar mass of the structure shown.

Series [1] can be described thus: Half life in mouse at 10 to 100 mg/kg, ip. It counts as ADME, organism-based. On the set-up: dose 10-100 mg/kg, route intraperitoneal. The settings on record: in vivo. The procedure, abridged: (§1)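 Mice, three groups, each received a single intraperitoneal gatifloxacin dose of 10, 50 or 100 mg/kg. Sera were taken by exsanguination under anaesthesia from three mice per group at 0.25–12 h post-dose and stored at −70°C. Levels were measured by bioassay (S. aureus ATCC 29213 indicator; standard curve in control mouse serum) in triplicate, detection range 0.12–64 μg/ml. Pooled data were fitted by maximum likelihood to a two-compartment model with first-order absorption and lag time.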

Series [2] is described as follows: Ratio of AUC (0 to 24 hrs) for Staphylococcus aureus infected ICR/Swiss mouse model to MIC for Staphylococcus aureus. It counts as functional.
A short description of series [3]: Half life in human. The settings on record: in vivo. It counts as ADME, organism-based.
In series [4] the test system is Mus musculus. The series can be described thus: Apparent volume of distribution with respect to the bioavailability in mouse at 10 to 100 mg/kg, ip. It counts as ADME, organism-based. The note with it: in vivo. The procedure, abridged:
as §1

Series [5] in a line: Ratio of AUC (0 to 24 hrs) for Staphylococcus infected patient to MIC for Staphylococcus. It counts as functional.
The nature of series [6]: Apparent total clearance in mouse at 10 to 100 mg/kg, ip. It counts as ADME, organism-based. Further details: dose 10-100 mg/kg, route intraperitoneal. The settings on record: in vivo, read-out: CLt/F (converted). The method in brief: as §1
Series [7] is described as follows: Ratio of AUC (0 to 24 hrs) for Enterococcus infected patient to MIC for Enterococcus. It counts as functional.
For series [8], the system named is Mus musculus. Kind of series: Tlag in mouse at 10 to 100 mg/kg, ip. It counts as ADME, organism-based. Further details: dose 10-100 mg/kg, route intraperitoneal. The note with it: in vivo. The procedure, abridged:
as §1

A further series relates to Bacillus anthracis. Kind of series: Antimicrobial activity against Bacillus anthracis Ames after 18 hrs by microdilution method. It counts as functional. On the technique in general: In broth dilution the organism is exposed to a series of concentrations in liquid medium.
Series [9] in a line: Apparent total clearance in human. It counts as ADME, organism-based. The settings on record: in vivo, read-out: CLt/F (converted).
Series [10] relates to Mus musculus. The series can be described thus: Apparent peripheral volume of distribution in mouse at 10 to 100 mg/kg, ip. It counts as ADME, organism-based. On the set-up: dose 10-100 mg/kg, route intraperitoneal. The note with it: in vivo. The procedure, abridged: as §1
Series [11] has as its system Mus musculus. Kind of series: Apparent distribution clearance in mouse at 10 to 100 mg/kg, ip. It counts as ADME, organism-based. On the set-up: dose 10-100 mg/kg, route intraperitoneal. The settings on record: in vivo. The method in brief: as §1

In general, half-life refers to how long it takes for the measured level to halve. In general, MIC refers to the lowest concentration that inhibits growth of the organism. A lower MIC goes with a more susceptible organism. As for `COc1c(N2CCNC(C)C2)c(F)cc2c(=O)c(C(=O)O)cn(C3CC3)c12` (configuration not stated) [GATIFLOXACIN], the half-life in [1] is 0.6 h; in series [3] it was 9 h. Moreover, the results for the Ratio in series [2], in series [5] and in [7] were 83, 85 and 85, respectively. Besides, in the series with Mus musculus [4], the Vc/F is 0.2 L/kg. Further, the results for the CL/F in series [6] and in series [9] were 45 mL/min/kg and 1.67 mL/min/kg, respectively. For the same compound, in the series with Mus musculus [8], the Tlag came out at 0.23 h. Moreover, in the series with Bacillus anthracis, it took 0.125 µg/mL (≈ 0.333 µM) to inhibit growth (MIC). The Vp/F in the series with Mus musculus [10] was 1.6 L/kg. Further, the CLd/F in the series with Mus musculus [11] is 128 mL/min/kg.
